1 compound from ChEMBL document CHEMBL3826936, “Alkyne-substituted diminazene as G-quadruplex binders with anticancer activities” (Eur J Med Chem, 2016) can be followed below.

The nature of assay [1]: Stabilization of c-MYC Pu27 G-quadruplex DNA (unknown origin) assessed as inhibition of Taq polymerase-mediated polymerization/extension of Pu27 and Pu27rev oligomers at 10 uM preincubated for 6 hrs followed by Taq polymerase addition by PCR stop assay.
Assay [2] can be described thus: Stabilization of c-MYC template Pu27-13,14 mutant DNA (unknown origin) assessed as inhibition of Taq polymerase-mediated polymerization/extension of Pu27-13,14 mutant and Pu27rev oligomers at 25 uM preincubated for 6 hrs followed by Taq polymerase addition by PCR stop assay.
The nature of assay [3]: Stabilization of c-MYC template Pu27 mutant DNA (unknown origin) assessed as inhibition of Taq polymerase-mediated polymerization/extension of Pu27 mutant and Pu27rev oligomers at 1 to 25 uM preincubated for 6 hrs followed by Taq polymerase addition by PCR stop assay.
Assay [4] in a line: Binding affinity to wild type c-MYC 24-mer G-quadruplex DNA (unknown origin) by isothermal titration calorimetry. On the technique in general: Isothermal titration calorimetry measures the heat released or taken up as one component is titrated into another.
Assay [5] in a line: Binding affinity to wild type Bcl2 27-mer G-quadruplex DNA (unknown origin) by isothermal titration calorimetry.
Assay [6] is described as follows: Selectivity ratio of Kd for 8-bp AT rich duplex DNA (unknown origin) to Kd for wild type c-MYC 24-mer G-quadruplex DNA (unknown origin).
A short description of assay [7]: Selectivity ratio of Kd for 8-bp AT rich duplex DNA (unknown origin) to Kd for wild type Bcl2 27-mer G-quadruplex DNA (unknown origin).
Assay [8] can be described thus: Binding affinity to 8-bp AT rich duplex DNA (unknown origin) by isothermal titration calorimetry.
The nature of assay [9]: Binding affinity to 5'-FAM/3'-TAMRA labeled c-MYC 22-mer G-quadruplex DNA (unknown origin) assessed as change in melting temperature at 4 uM after 12 hrs by TR-FRET assay. A digest of the protocol: (§1)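 Dual-labeled FAM/TAMRA oligos diluted to 800 nM in 60 mM potassium cacodylate (pH 7.2), annealed 10 min at 85 °C and cooled to room temperature. Mixed 1:1 with ligand at […] in the same buffer. Equilibrated at least 12 h at 4 °C. ΔT1/2 taken as melting temperature with minus without ligand, in triplicate, averaged.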
For orientation: Time-resolved FRET reads energy transfer from a long-lived donor to a nearby acceptor.

Assay [10] can be described thus: Binding affinity to 5'-FAM/3'-TAMRA labeled F21T 21-mer G-quadruplex DNA (unknown origin) assessed as change in melting temperature at 4 uM after 12 hrs by TR-FRET assay. A digest of the protocol:
as §1

Assay [11] can be described thus: Binding affinity to 5'-FAM/3'-TAMRA labeled c-kit2 26-mer G-quadruplex DNA (unknown origin) assessed as change in melting temperature at 4 uM after 12 hrs by TR-FRET assay. Put shortly: as §1
A short description of assay [12]: Binding affinity to 5'-FAM/3'-TAMRA labeled k-RAS21R 21-mer G-quadruplex DNA (unknown origin) assessed as change in melting temperature at 4 uM after 12 hrs by TR-FRET assay. Put shortly:
as §1

Assay [13] is described as follows: Binding affinity to 5'-FAM/3'-TAMRA labeled 26-mer duplex DNA (unknown origin) assessed as change in melting temperature at 4 uM after 12 hrs by TR-FRET assay.
Assay [14] is described as follows: Antiproliferative activity against human OVCAR3 cells after 72 hrs by WST-1 assay. The class given is functional. To be noted: OVCAR-3, 72 h. A digest of the protocol: (§2)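 Cells seeded in 96-well plates the afternoon before treatment, at numbers keeping them in log-phase growth; about 18 h later, compounds semi-serially diluted in DMSO then growth medium and added. Incubation 72 h, then WST-1 added and plates read after 4 more hours at 37 °C. GI50 derived from curve fits; viability expressed relative to DMSO control.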
(In general: Tetrazolium assays rely on reduction of a dye to a coloured formazan, in cell work by metabolically active cells.)

Assay [15] can be described thus: Antiproliferative activity against human PC3 cells assessed as cell viability at 20 uM after 72 hrs by WST-1 assay relative to control. The class given is functional. To be noted: PC-3, 72 h, read-out: Activity. A digest of the protocol:
as §2

The subject of a further assay is MDA-MB-231. Nature of the assay: Antiproliferative activity against human MDA-MB-231 cells assessed as cell viability at 20 uM after 72 hrs by WST-1 assay relative to control. To be noted: MDA-MB-231, 72 h, read-out: Activity. The assay is classed as functional. Put shortly: as §2

The source made the active and inactive calls. The rule behind the calls is not given here.

A word on the Kd: it is the concentration at which binding is half-saturated. A low value points to a tighter complex. By ΔTm is commonly meant the shift of the melting midpoint relative to a reference. A word on the GI50: it is the concentration giving 50% growth inhibition. Lower therefore signals greater sensitivity of the cells. On to `N=C(N)c1ccc(/N=N/Nc2ccc(C(=N)N)cc2)cc1` [DIMINAZENE], for which the inhibition entry in assay [1], in assay [2] and in assay [3] was “Active” throughout. The Kd in assay [4] is 1 nM; in assay [5] it was 1 nM; in assay [8], 1000 nM. Besides, the Selectivity ratio in [6] and in assay [7] was 1000 throughout. Besides, the thermal shift (ΔTm) in assay [9] was determined as 18.3 °C; in assay [10] it was 16.6 °C; in assay [11], 11.7 °C; in assay [12], 24.1 °C; in assay [13], 6.8 °C. Moreover, the 50% growth inhibitory concentration (GI50) in assay [14] was over 25000 nM. The viability at 20 µM (in assay [15]; in the assay on MDA-MB-231) was at least 75% in each case.
